Measured values reported in ChEMBL document CHEMBL1140548, “Synthesis, antibacterial activity, and quantitative structure-activity relationships of new (Z)-2-(nitroimidazolylmethylene)-3(2H)-benzofuranone derivatives” (2007).
Values after ≈ are worked out from the molar mass of the structure shown.

How the values were obtained:
Type in all cases: functional
[1] = test system: Staphylococcus epidermidis; test: Antimicrobial activity against Staphylococcus epidermidis ATCC 12228
Procedure, shortened: (§1)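 Agar-dilution assay run in vitro on a panel of Gram-positive and Gram-negative bacteria, with amoxicillin as the reference drug. The MIC was taken as the minimal inhibitory concentration.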

Staphylococcus aureus [2] = test: Antimicrobial activity against Staphylococcus aureus ATCC 6538p; procedure, shortened: as §1
Bacillus subtilis [3] = test: Antimicrobial activity against Bacillus subtilis ATCC 6633; procedure, shortened: as §1
Staphylococcus aureus [4] = test: Antimicrobial activity against methicillin-resistant Staphylococcus aureus isolate
Procedure, shortened: (§2)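 In vitro conventional agar-dilution assay against a panel of Gram-positive and Gram-negative bacteria. Read-out is the minimal inhibitory concentration (MIC), with amoxicillin as the reference drug.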

Klebsiella pneumoniae [5] = test: Antimicrobial activity against Klebsiella pneumoniae ATCC 10031; procedure, shortened: as §1
Klebsiella pneumoniae [6] = test: Antimicrobial activity against Klebsiella pneumoniae ATCC 10031 in presence of 0.1% butylated hydroxytoluene
Staphylococcus aureus [7] = test: Antimicrobial activity against methicillin-resistant Staphylococcus aureus isolate in presence of 0.1% butylated hydroxytoluene; procedure, shortened: as §2
Bacillus subtilis [8] = test: Antimicrobial activity against Bacillus subtilis ATCC 6633 in presence of 0.1% butylated hydroxytoluene
Staphylococcus aureus [9] = test: Antimicrobial activity against Staphylococcus aureus ATCC 6538p in presence of 0.1% butylated hydroxytoluene; procedure, shortened: as §2
[10] = test system: Staphylococcus epidermidis; test: Antimicrobial activity against Staphylococcus epidermidis ATCC 12228 in presence of 0.1% butylated hydroxytoluene

Row | SMILES | MIC [1] | MIC (Staphylococcus aureus [2]) | MIC (Bacillus subtilis [3]) | MIC (Staphylococcus aureus [4]) | MIC (Klebsiella pneumoniae [5]) | MIC (Klebsiella pneumoniae [6]) | MIC (Staphylococcus aureus [7]) | MIC (Bacillus subtilis [8]) | MIC (Staphylococcus aureus [9]) | MIC [10]
1 | COc1ccc2c(c1)C(=O)/C(=C/c1ncc([N+](=O)[O-])n1C)O2 | 3.12 µg/mL (≈ 10.4 µM) | 3.12 µg/mL (≈ 10.4 µM) | 0.78 µg/mL (≈ 2.59 µM) | 3.12 µg/mL (≈ 10.4 µM) | 0.39 µg/mL (≈ 1.29 µM) | – | – | – | – | –
2 | Cc1ccc2c(c1)C(=O)/C(=C/c1ncc([N+](=O)[O-])n1C)O2 | 3.12 µg/mL (≈ 11 µM) | 3.12 µg/mL (≈ 11 µM) | 1.56 µg/mL (≈ 5.47 µM) | 3.12 µg/mL (≈ 11 µM) | 0.39 µg/mL (≈ 1.37 µM) | – | – | – | – | –
3 | Cn1cnc([N+](=O)[O-])c1/C=C1\Oc2ccccc2C1=O | > 100 µg/mL | > 100 µg/mL | > 100 µg/mL | > 100 µg/mL | > 100 µg/mL | – | – | – | – | –
4 | COc1cccc2c1O/C(=C\c1c([N+](=O)[O-])ncn1C)C2=O | > 100 µg/mL | > 100 µg/mL | > 100 µg/mL | > 100 µg/mL | > 100 µg/mL | – | – | – | – | –
5 | Cn1cnc([N+](=O)[O-])c1/C=C1\Oc2c(Cl)cccc2C1=O | > 100 µg/mL | > 100 µg/mL | > 100 µg/mL | > 100 µg/mL | > 100 µg/mL | – | – | – | – | –
6 | Cn1cnc([N+](=O)[O-])c1/C=C1\Oc2ccc(Cl)cc2C1=O | > 100 µg/mL | > 100 µg/mL | > 100 µg/mL | > 100 µg/mL | > 100 µg/mL | – | – | – | – | –
7 | Cn1cnc([N+](=O)[O-])c1/C=C1\Oc2cc(Cl)ccc2C1=O | > 100 µg/mL | > 100 µg/mL | > 100 µg/mL | > 100 µg/mL | > 100 µg/mL | – | – | – | – | –
8 | Cn1c([N+](=O)[O-])cnc1/C=C1\Oc2cc(O)cc(O)c2C1=O | – | – | – | – | – | > 100 µg/mL | > 100 µg/mL | 50 µg/mL | > 100 µg/mL | 50 µg/mL
9 | Cn1c([N+](=O)[O-])cnc1C=C1C(=O)c2ccccc2C1=O | 50 µg/mL (≈ 177 µM) | 100 µg/mL (≈ 353 µM) | 50 µg/mL (≈ 177 µM) | 100 µg/mL (≈ 353 µM) | > 100 µg/mL | – | – | – | – | –
10 | Cn1c([N+](=O)[O-])cnc1/C=C1\Oc2ccc(Cl)cc2C1=O | 3.12 µg/mL (≈ 10.2 µM) | 3.12 µg/mL (≈ 10.2 µM) | 1.56 µg/mL (≈ 5.1 µM) | 3.12 µg/mL (≈ 10.2 µM) | 0.78 µg/mL (≈ 2.55 µM) | – | – | – | – | –
11 | Cn1c([N+](=O)[O-])cnc1/C=C1\Oc2ccc(I)cc2C1=O | > 100 µg/mL | > 100 µg/mL | > 100 µg/mL | > 100 µg/mL | 50 µg/mL (≈ 126 µM) | – | – | – | – | –
12 | COc1ccc2c(c1)C(=O)/C(=C/c1c([N+](=O)[O-])ncn1C)O2 | > 100 µg/mL | > 100 µg/mL | > 100 µg/mL | > 100 µg/mL | 6.25 µg/mL (≈ 20.7 µM) | – | – | – | – | –
13 | Cc1cccc2c1O/C(=C\c1ncc([N+](=O)[O-])n1C)C2=O | 1.56 µg/mL (≈ 5.47 µM) | 3.12 µg/mL (≈ 11 µM) | 1.56 µg/mL (≈ 5.47 µM) | 3.12 µg/mL (≈ 11 µM) | 0.39 µg/mL (≈ 1.37 µM) | – | – | – | – | –
14 | Cc1ccc2c(c1)O/C(=C\c1c([N+](=O)[O-])ncn1C)C2=O | > 100 µg/mL | > 100 µg/mL | > 100 µg/mL | > 100 µg/mL | > 100 µg/mL | – | – | – | – | –
15 | Cn1c([N+](=O)[O-])cnc1/C=C1\Oc2c(Cl)cccc2C1=O | 3.12 µg/mL (≈ 10.2 µM) | 3.12 µg/mL (≈ 10.2 µM) | 3.12 µg/mL (≈ 10.2 µM) | 3.12 µg/mL (≈ 10.2 µM) | 1.56 µg/mL (≈ 5.1 µM) | – | – | – | – | –
16 | Cn1c([N+](=O)[O-])cnc1/C=C1\Oc2cc(O)ccc2C1=O | – | – | – | – | – | 3.12 µg/mL | 12.5 µg/mL | 6.25 µg/mL | 12.5 µg/mL | 6.25 µg/mL
